Results as given in ChEMBL document CHEMBL1139352, “Synthesis and evaluation of novel inhibitors of Pim-1 and Pim-2 protein kinases” (J Med Chem, 2009).

Experiments:
[1] = molecular target: Epidermal growth factor receptor (Homo sapiens) (UniProt P00533); experiment: Inhibition of EGFR at 5 uM
Mus musculus [2] = experiment: Toxicity in Swiss-Webster mouse at 50 mg/kg, ip daily for 5 days; type: organism-based; parameters: dose 50 mg/kg, route intraperitoneal; settings: in vivo, 120 h
Mus musculus [3] = experiment: Toxicity against mouse JC cells xenografted BALB/c mouse assessed as loss of body weight at 50 mg/kg, ip for 5 days per week; type: organism-based; parameters: dose 50 mg/kg, route intraperitoneal; settings: in vivo, 120 h
Mus musculus [4] = experiment: Toxicity in Swiss Webster mouse assessed as monocyte count at 3 mg/kg, ip daily for 7 days measured after 7 days; type: organism-based; parameters: dose 3 mg/kg, route intraperitoneal; settings: in vivo, 168 h
[5] = molecular target: Tyrosine-protein kinase SYK (Homo sapiens) (UniProt P43405); experiment: Inhibition of SYK at 5 uM
[6] = molecular target: Mitogen-activated protein kinase 14 (Homo sapiens) (UniProt Q16539); experiment: Inhibition of p38alpha at 5 uM
[7] = Inhibition of PKA at 5 uM
[8] = molecular target: 5'-AMP-activated protein kinase subunit beta-1 (Homo sapiens) (UniProt Q9Y478); experiment: Inhibition of AMPK at 5 uM
Mus musculus [9] = experiment: Toxicity in Swiss Webster mouse assessed as albumin level at 10 mg/kg, ip daily for 7 days measured after 7 days; type: organism-based; parameters: dose 10 mg/kg, route intraperitoneal; settings: in vivo, 168 h
Mus musculus [10] = experiment: Toxicity in Swiss Webster mouse assessed as alanine aminotransferase level at 3 mg/kg, ip daily for 7 days measured after 7 days; type: organism-based; parameters: dose 3 mg/kg, route intraperitoneal; settings: in vivo, 168 h
[11] = molecular target: Insulin receptor (Homo sapiens) (UniProt P06213); experiment: Inhibition of INSR at 5 uM
Mus musculus [12] = experiment: Toxicity in Swiss Webster mouse assessed as glucose level at 50 mg/kg, ip daily for 7 days measured after 7 days; type: organism-based; parameters: dose 50 mg/kg, route intraperitoneal; settings: in vivo, 168 h
Mus musculus [13] = experiment: Toxicity in Swiss Webster mouse assessed as granulocyte count at 10 mg/kg, ip daily for 7 days measured after 7 days; type: organism-based; parameters: dose 10 mg/kg, route intraperitoneal; settings: in vivo, 168 h
Mus musculus [14] = experiment: Toxicity in Swiss Webster mouse assessed as phosphate level at 10 mg/kg, ip daily for 7 days measured after 7 days; type: organism-based; parameters: dose 10 mg/kg, route intraperitoneal; settings: in vivo, 168 h
Mus musculus [15] = experiment: Toxicity in Swiss Webster mouse assessed as creatinine level at 3 mg/kg, ip daily for 7 days measured after 7 days; type: organism-based; parameters: dose 3 mg/kg, route intraperitoneal; settings: in vivo, 168 h
Mus musculus [16] = experiment: Toxicity in Swiss Webster mouse assessed as blood urea nitrogen level at 50 mg/kg, ip daily for 7 days measured after 7 days; type: organism-based; parameters: dose 50 mg/kg, route intraperitoneal; settings: in vivo, 168 h
[17] = molecular target: Ribosomal protein S6 kinase alpha-5 (Homo sapiens) (UniProt O75582); experiment: Inhibition of MSK1 at 5 uM
Mus musculus [18] = experiment: Toxicity in Swiss Webster mouse assessed as creatinine level at 50 mg/kg, ip daily for 7 days measured after 7 days; type: organism-based; parameters: dose 50 mg/kg, route intraperitoneal; settings: in vivo, 168 h
[19] = molecular target: Serine/threonine-protein kinase MARK1 (Homo sapiens) (UniProt Q9P0L2); experiment: Inhibition of MARK1 at 5 uM
Mus musculus [20] = experiment: Toxicity in Swiss Webster mouse assessed as creatinine level at 10 mg/kg, ip daily for 7 days measured after 7 days; type: organism-based; parameters: dose 10 mg/kg, route intraperitoneal; settings: in vivo, 168 h
[21] = molecular target: Inhibitor of nuclear factor kappa-B kinase subunit beta (Homo sapiens) (UniProt O14920); experiment: Inhibition of IKK-beta at 5 uM
[22] = molecular target: Mitogen-activated protein kinase kinase kinase kinase 4 (Homo sapiens) (UniProt O95819); experiment: Inhibition of HGK at 5 uM
[23] = molecular target: Calcium/calmodulin-dependent protein kinase type IV (Homo sapiens) (UniProt Q16566); experiment: Inhibition of CAMK4 at 5 uM
Sequence of Calcium/calmodulin-dependent protein kinase type IV (Homo sapiens) (Q16566 whole entry): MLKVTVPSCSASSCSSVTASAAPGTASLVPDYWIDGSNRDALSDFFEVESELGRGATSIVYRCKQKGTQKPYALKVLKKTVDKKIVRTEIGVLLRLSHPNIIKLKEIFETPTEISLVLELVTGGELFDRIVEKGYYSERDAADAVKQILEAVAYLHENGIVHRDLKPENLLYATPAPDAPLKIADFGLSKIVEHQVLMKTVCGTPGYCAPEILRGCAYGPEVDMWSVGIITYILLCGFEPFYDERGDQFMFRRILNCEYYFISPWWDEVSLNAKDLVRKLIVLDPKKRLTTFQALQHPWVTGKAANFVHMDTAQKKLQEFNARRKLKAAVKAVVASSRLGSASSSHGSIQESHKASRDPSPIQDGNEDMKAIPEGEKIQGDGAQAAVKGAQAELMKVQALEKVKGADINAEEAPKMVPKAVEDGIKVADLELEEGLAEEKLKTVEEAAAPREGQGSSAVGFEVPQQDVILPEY

Mus musculus [24] = experiment: Toxicity in Swiss Webster mouse assessed as lymphocyte count at 10 mg/kg, ip daily for 7 days measured after 7 days; type: organism-based; parameters: dose 10 mg/kg, route intraperitoneal; settings: in vivo, 168 h
[25] = molecular target: RAF proto-oncogene serine/threonine-protein kinase (Homo sapiens) (UniProt P04049); experiment: Inhibition of c-Raf at 5 uM
[26] = molecular target: Tyrosine-protein kinase JAK2 (Homo sapiens) (UniProt O60674); experiment: Inhibition of JAK2 at 5 uM
Sequence of Tyrosine-protein kinase JAK2 (Homo sapiens) (O60674 whole entry): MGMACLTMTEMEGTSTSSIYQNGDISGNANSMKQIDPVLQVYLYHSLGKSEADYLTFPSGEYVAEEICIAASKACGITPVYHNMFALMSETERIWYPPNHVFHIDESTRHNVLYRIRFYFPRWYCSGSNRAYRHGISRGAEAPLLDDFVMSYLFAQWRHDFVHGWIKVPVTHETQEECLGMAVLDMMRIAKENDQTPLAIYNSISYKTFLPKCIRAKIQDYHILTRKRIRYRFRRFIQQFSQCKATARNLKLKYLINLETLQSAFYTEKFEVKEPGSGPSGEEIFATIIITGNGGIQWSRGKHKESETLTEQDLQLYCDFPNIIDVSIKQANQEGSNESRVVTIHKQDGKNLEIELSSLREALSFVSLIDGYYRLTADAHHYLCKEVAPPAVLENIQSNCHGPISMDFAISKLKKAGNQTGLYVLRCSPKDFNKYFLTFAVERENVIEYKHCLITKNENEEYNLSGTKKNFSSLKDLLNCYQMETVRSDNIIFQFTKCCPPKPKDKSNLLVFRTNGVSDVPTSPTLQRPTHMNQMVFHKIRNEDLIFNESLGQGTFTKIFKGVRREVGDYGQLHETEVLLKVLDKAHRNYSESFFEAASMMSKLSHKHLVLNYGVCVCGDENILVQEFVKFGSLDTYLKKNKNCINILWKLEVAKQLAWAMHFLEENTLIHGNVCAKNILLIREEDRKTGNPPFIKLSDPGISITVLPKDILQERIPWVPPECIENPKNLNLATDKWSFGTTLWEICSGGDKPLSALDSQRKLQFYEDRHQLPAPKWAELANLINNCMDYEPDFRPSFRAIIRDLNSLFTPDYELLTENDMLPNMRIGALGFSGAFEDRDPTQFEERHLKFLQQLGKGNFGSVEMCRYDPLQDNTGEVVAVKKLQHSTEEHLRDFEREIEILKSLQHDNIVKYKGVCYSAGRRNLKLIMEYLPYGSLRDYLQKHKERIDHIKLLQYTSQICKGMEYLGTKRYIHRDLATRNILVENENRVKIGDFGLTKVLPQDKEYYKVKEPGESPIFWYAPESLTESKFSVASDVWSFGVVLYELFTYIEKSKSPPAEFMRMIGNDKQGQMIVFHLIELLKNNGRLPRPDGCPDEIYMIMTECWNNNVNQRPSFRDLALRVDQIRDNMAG

[27] = molecular target: Tyrosine-protein kinase Lck (Homo sapiens) (UniProt P06239); experiment: Inhibition of LCK at 5 uM
Mus musculus [28] = experiment: Toxicity in Swiss Webster mouse assessed as white blood cell count at 10 mg/kg, ip daily for 7 days measured after 7 days; type: organism-based; parameters: dose 10 mg/kg, route intraperitoneal; settings: in vivo, 168 h
Method in brief: (§1)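 Six-week-old female Swiss Webster mice (about 25 g) received intraperitoneal injections daily for 7 days. Doses were 3, 10 or 50 mg/kg, with a vehicle group (30% PEG-400, 5% Tween-80, 65% DMSO). Values are reported as ranges per group.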

[29] = Antitumor activity against mouse JC cells xenografted BALB/c mouse assessed as tumor growth inhibition at 50 mg/kg, ip for 5 days per week; type: functional; parameters: scale not given: the % may be the effect or the level left; settings: route intraperitoneal
Method in brief: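 Syngeneic model: female Balb/c mice were implanted subcutaneously with 1 × 10⁶ JC murine mammary adenocarcinoma cells in PBS. Once tumors were palpable, mice were randomized into groups. They received intraperitoneal injections once daily, five days per week, of either vehicle (50% DMSO : 50% PBS) or 50 mg/kg. Tumor volume was taken as (L × W²)/2. n = 5 mice per group; mean ± standard error.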

[30] = molecular target: Aurora kinase A (Homo sapiens) (UniProt O14965); experiment: Inhibition of AurA at 5 uM
Sequence of Aurora kinase A (Homo sapiens) (O14965 whole entry): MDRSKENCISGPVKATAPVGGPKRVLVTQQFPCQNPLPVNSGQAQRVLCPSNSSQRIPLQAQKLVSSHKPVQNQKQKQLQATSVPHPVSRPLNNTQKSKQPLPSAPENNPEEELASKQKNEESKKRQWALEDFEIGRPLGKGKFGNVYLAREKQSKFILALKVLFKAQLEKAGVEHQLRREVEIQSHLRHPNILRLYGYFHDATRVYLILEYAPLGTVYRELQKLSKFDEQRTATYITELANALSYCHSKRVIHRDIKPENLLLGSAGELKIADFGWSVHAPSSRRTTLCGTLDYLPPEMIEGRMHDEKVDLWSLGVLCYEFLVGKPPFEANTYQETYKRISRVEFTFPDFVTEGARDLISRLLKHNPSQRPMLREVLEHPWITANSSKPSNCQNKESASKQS

[31] = molecular target: Rho-associated protein kinase 2 (Homo sapiens) (UniProt O75116); experiment: Inhibition of ROCK2 at 5 uM
[32] = molecular target: Casein kinase I isoform delta (Homo sapiens) (UniProt P48730); experiment: Inhibition of CK1delta at 5 uM
Mus musculus [33] = experiment: Toxicity in Swiss Webster mouse assessed as white blood cell count at 3 mg/kg, ip daily for 7 days measured after 7 days; type: organism-based; parameters: dose 3 mg/kg, route intraperitoneal; settings: in vivo, 168 h; method in brief: as §1
[34] = molecular target: Protein kinase C beta type (Homo sapiens) (UniProt P05771); experiment: Inhibition of PKCbeta2 at 5 uM
Mus musculus [35] = experiment: Toxicity in Swiss Webster mouse assessed as blood urea nitrogen level at 10 mg/kg, ip daily for 7 days measured after 7 days; type: organism-based; parameters: dose 10 mg/kg, route intraperitoneal; settings: in vivo, 168 h
Mus musculus [36] = experiment: Toxicity in Swiss Webster mouse assessed as Na+ level at 10 mg/kg, ip daily for 7 days measured after 7 days; type: organism-based; parameters: dose 10 mg/kg, route intraperitoneal; settings: in vivo, 168 h
[37] = molecular target: Interleukin-1 receptor-associated kinase 4 (Homo sapiens) (UniProt Q9NWZ3); experiment: Inhibition of IRAK4 at 5 uM
[38] = molecular target: Fibroblast growth factor receptor 1 (Homo sapiens) (UniProt P11362); experiment: Inhibition of FGFR1 at 5 uM
[39] = molecular target: Mitogen-activated protein kinase 3 (Homo sapiens) (UniProt P27361); experiment: Inhibition of Erk1 at 5 uM
[40] = molecular target: Receptor-type tyrosine-protein kinase FLT3 (Homo sapiens) (UniProt P36888); experiment: Inhibition of FLT3 at 5 uM
Sequence of Receptor-type tyrosine-protein kinase FLT3 (Homo sapiens) (P36888 whole entry): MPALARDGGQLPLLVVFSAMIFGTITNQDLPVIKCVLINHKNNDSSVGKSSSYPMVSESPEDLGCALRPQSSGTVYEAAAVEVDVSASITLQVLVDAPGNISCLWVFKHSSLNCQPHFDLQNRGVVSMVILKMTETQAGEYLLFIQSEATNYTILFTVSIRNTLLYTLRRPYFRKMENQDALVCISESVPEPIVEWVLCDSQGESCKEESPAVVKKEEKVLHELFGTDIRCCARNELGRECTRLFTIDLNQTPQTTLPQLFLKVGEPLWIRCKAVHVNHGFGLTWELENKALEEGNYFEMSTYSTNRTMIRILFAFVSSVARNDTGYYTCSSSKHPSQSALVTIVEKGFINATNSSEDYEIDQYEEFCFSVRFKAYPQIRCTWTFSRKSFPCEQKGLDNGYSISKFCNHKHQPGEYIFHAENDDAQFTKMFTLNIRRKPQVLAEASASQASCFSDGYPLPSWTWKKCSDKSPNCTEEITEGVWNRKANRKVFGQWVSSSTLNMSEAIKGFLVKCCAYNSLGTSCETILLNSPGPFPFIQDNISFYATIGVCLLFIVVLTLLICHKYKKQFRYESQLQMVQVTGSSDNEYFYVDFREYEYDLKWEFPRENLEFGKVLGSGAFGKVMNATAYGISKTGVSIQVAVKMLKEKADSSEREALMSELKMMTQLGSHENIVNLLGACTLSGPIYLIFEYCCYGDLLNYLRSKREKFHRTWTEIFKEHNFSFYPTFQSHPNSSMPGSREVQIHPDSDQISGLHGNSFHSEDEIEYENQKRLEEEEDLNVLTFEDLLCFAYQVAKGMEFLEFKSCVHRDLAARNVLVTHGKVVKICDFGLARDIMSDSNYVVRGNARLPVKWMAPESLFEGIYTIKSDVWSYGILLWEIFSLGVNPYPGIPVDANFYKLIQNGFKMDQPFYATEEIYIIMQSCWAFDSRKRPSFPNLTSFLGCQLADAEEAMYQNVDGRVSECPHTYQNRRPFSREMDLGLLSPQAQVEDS

Mus musculus [41] = experiment: Toxicity in Swiss Webster mouse assessed as Na+ level at 3 mg/kg, ip daily for 7 days measured after 7 days; type: organism-based; parameters: dose 3 mg/kg, route intraperitoneal; settings: in vivo, 168 h
[42] = molecular target: Tyrosine-protein kinase Lyn (Homo sapiens) (UniProt P07948); experiment: Inhibition of LYN at 5 uM
Mus musculus [43] = experiment: Toxicity in Swiss Webster mouse assessed as amylase level at 50 mg/kg, ip daily for 7 days measured after 7 days; type: organism-based; parameters: dose 50 mg/kg, route intraperitoneal; settings: in vivo, 168 h
[44] = molecular target: Ribosomal protein S6 kinase alpha-1 (Homo sapiens) (UniProt Q15418); experiment: Inhibition of RSK1 at 5 uM
Sequence of Ribosomal protein S6 kinase alpha-1 (Homo sapiens) (Q15418 whole entry): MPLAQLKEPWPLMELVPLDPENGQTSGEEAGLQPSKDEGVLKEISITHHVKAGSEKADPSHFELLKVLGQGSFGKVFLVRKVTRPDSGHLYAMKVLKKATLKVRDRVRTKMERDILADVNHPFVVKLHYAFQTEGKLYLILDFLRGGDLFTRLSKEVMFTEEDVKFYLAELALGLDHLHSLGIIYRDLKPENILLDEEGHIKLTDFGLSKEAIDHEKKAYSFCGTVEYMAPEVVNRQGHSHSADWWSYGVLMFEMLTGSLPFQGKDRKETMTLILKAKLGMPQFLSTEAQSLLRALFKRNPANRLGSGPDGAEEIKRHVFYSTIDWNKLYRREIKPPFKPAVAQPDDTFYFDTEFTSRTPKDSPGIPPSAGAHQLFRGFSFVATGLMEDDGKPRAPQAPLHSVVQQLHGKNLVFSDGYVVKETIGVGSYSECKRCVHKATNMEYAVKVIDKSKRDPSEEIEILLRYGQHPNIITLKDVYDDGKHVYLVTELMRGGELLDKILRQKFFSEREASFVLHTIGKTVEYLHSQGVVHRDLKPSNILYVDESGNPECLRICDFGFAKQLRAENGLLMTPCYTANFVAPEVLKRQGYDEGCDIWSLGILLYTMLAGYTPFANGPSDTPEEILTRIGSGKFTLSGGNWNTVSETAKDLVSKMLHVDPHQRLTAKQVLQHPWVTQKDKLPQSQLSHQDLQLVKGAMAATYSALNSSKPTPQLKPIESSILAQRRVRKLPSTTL

[45] = molecular target: Cytoplasmic tyrosine-protein kinase BMX (Homo sapiens) (UniProt P51813); experiment: Inhibition of BMX at 5 uM

Sequence of Epidermal growth factor receptor (Homo sapiens) (P00533 whole entry): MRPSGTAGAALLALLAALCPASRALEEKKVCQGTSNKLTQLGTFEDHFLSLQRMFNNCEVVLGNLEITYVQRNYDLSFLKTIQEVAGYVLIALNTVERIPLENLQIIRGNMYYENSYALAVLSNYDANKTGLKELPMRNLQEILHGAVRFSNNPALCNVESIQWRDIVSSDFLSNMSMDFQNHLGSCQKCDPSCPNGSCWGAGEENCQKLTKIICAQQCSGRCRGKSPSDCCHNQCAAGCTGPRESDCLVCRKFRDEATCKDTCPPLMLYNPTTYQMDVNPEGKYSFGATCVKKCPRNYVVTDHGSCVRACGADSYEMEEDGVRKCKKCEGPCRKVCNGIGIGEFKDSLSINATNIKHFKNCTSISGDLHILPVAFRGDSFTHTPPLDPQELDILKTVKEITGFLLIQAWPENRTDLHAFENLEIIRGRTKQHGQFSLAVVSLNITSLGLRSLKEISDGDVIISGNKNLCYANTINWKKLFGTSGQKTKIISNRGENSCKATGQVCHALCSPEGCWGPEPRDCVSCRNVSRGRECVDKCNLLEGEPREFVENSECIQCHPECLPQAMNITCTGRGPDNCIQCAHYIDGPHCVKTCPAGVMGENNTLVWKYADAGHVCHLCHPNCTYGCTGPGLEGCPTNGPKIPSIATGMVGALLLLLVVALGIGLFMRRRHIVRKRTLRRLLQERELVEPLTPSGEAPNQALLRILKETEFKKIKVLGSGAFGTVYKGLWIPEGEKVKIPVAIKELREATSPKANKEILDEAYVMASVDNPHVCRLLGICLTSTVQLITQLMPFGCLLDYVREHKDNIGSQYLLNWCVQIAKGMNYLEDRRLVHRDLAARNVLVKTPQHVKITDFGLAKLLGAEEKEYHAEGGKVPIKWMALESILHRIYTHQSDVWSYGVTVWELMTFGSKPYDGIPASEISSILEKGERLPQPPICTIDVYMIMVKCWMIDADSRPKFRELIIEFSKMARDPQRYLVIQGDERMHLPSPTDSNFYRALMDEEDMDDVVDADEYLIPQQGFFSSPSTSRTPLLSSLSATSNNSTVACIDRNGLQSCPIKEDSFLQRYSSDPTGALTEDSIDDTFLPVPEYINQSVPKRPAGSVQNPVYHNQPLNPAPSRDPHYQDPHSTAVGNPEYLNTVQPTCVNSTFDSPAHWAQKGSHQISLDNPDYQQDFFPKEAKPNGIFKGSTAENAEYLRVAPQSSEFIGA

**Q.** Which inhibition [1] does the source give for `CCCOc1ccc(/C=C2\SC(=O)NC2=O)cc1` here?
**A.** Its inhibition is -3%.

**Q.** And the Activity (Mus musculus [2])?
**A.** Its Activity is “Non-toxic”.

**Q.** And the Activity (Mus musculus [3])?
**A.** The Activity was “Non-toxic”.

**Q.** What about the Activity (Mus musculus [4]) of the same compound?
**A.** Its Activity is 0.11 ×10⁹ /L.

**Q.** And the inhibition [5]?
**A.** Its inhibition is -3%.

**Q.** And the inhibition [6]?
**A.** The inhibition was 0%.

**Q.** What about the inhibition [7] of the same compound?
**A.** Its inhibition is 3%.

**Q.** What about the inhibition [8] of the same compound?
**A.** Its inhibition is 7%.

**Q.** And the Activity (Mus musculus [9])?
**A.** Its Activity is 2.9 g/dL.

**Q.** And the Activity (Mus musculus [10])?
**A.** Its Activity is 40 U/L.

**Q.** And the inhibition [11]?
**A.** The inhibition was 4%.

**Q.** What about the Activity (Mus musculus [12]) of the same compound?
**A.** The Activity was 136 mg/dL.

**Q.** What about the Activity (Mus musculus [13]) of the same compound?
**A.** The Activity was 0.61 ×10⁹ /L.

**Q.** And the Activity (Mus musculus [14])?
**A.** Its Activity is 5.7 mg/dL.

**Q.** What about the Activity (Mus musculus [15]) of the same compound?
**A.** Its Activity is 0.2 mg/dL.

**Q.** And the Activity (Mus musculus [16])?
**A.** The Activity was 14 mg/dL.

**Q.** What about the inhibition [17] of the same compound?
**A.** The inhibition was -1%.

**Q.** What about the Activity (Mus musculus [18]) of the same compound?
**A.** The Activity was 0.2 mg/dL.

**Q.** And the inhibition [19]?
**A.** Its inhibition is -6%.

**Q.** What about the Activity (Mus musculus [20]) of the same compound?
**A.** Its Activity is 0.2 mg/dL.

**Q.** What about the inhibition [21] of the same compound?
**A.** Its inhibition is 10%.

**Q.** And the inhibition [22]?
**A.** The inhibition was 9%.

**Q.** And the inhibition [23]?
**A.** Its inhibition is -8%.

**Q.** And the Activity (Mus musculus [24])?
**A.** The Activity was 3.94 ×10⁹ /L.

**Q.** What about the inhibition [25] of the same compound?
**A.** The inhibition was -1%.

**Q.** And the inhibition [26]?
**A.** The inhibition was 18%.

**Q.** And the inhibition [27]?
**A.** The inhibition was 3%.

**Q.** And the Activity (Mus musculus [28])?
**A.** Its Activity is 4.95 ×10⁹ /L.

**Q.** And the Activity [29]?
**A.** Its Activity is 50%.

**Q.** What about the inhibition [30] of the same compound?
**A.** The inhibition was 4%.

**Q.** What about the inhibition [31] of the same compound?
**A.** Its inhibition is 5%.

**Q.** What about the inhibition [32] of the same compound?
**A.** Its inhibition is 7%.

**Q.** And the Activity (Mus musculus [33])?
**A.** Its Activity is 3.73 ×10⁹ /L.

**Q.** What about the inhibition [34] of the same compound?
**A.** Its inhibition is -1%.

**Q.** What about the Activity (Mus musculus [35]) of the same compound?
**A.** The Activity was 11 mg/dL.

**Q.** And the Activity (Mus musculus [36])?
**A.** The Activity was 144 mmol/L.

**Q.** What about the inhibition [37] of the same compound?
**A.** The inhibition was 5%.

**Q.** What about the inhibition [38] of the same compound?
**A.** The inhibition was 1%.

**Q.** And the inhibition [39]?
**A.** The inhibition was 1%.

**Q.** And the inhibition [40]?
**A.** Its inhibition is 1%.

**Q.** What about the Activity (Mus musculus [41]) of the same compound?
**A.** The Activity was 150 mmol/L.

**Q.** And the inhibition [42]?
**A.** Its inhibition is 8%.

**Q.** And the Activity (Mus musculus [43])?
**A.** Its Activity is 760 U/L.

**Q.** What about the inhibition [44] of the same compound?
**A.** Its inhibition is 5%.

**Q.** And the inhibition [45]?
**A.** Its inhibition is 10%.
